# High-throughput results as filed in PubChem.
# MT1-MMP act inh: blockers of MT1-MMP proenzyme processing, primary screen, HT1080 RFP-PRO-GFP cells, GFP/RFP fluorescence; Matrix metalloproteinase-14 (Homo sapiens), P50281; GFP/RFP ratio fluorescence, overnight; percent of plate control window, DMSO zero; GFP/RFP ratio change, % at 20 µM; hit rate 0.061% among 360,000;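 active = GFP/RFP ratio change of at least 30% with cell ATP level not reduced by more than half and red fluorescence within 50% of control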
#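 Assay system: RFP-PRO-GFP reporter HT1080 cells; read-out basis: GFP/RFP fluorescence ratio; benchmarks: DMSO wells and RFP-L50D-GFP cells; doses: 20 µM single dose, 1% DMSO; schedule: overnight cell settling, then overnight compound exposure, 37 °C, 5% CO2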
# NR2E3 ag-1: inhibitors of NR2E3-RetCOR corepressor binding, primary screen, NR2E3 agonist project, biochemical, TR-FRET, GST-NR2E3, biotin-RetCOR | Photoreceptor-specific nuclear receptor (Homo sapiens), Q9Y5X4 | hit rate 0.12% among 320,000 | inhibition of corepressor binding, % at 4.78 µM | 1536-well;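 active = percent inhibition above the cutoff of mean plus 3 SD of all tested compounds, set per screening campaign, cut at about 20% in these data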;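 note: 0% = DMSO wells and 100% = biotin wells as full block of FRET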
# Target sequence (Q9Y5X4 whole entry, looked up): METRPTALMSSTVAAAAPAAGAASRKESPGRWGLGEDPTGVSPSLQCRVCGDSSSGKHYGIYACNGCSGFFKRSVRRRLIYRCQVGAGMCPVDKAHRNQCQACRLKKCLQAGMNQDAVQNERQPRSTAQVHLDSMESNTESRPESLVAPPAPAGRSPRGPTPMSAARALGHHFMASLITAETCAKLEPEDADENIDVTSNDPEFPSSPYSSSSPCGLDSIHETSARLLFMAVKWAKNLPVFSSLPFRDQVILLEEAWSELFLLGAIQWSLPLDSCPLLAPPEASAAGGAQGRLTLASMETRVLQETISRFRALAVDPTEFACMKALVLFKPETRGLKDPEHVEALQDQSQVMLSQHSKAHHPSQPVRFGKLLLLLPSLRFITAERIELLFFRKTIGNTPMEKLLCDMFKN
#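 system = GST-tagged NR2E3 plus biotinylated RetCOR corepressor | input = 1.35 nM GST-NR2E3 | also added = 7 nM biotin-RetCOR | schedule = 5 h incubation at 4 °C | measured by = TR-FRET with europium anti-GST and streptavidin-D2, 340 nm excitation | read-out = percent loss of FRET ratio relative to control wells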
# SKN-1 inh: suppressors of acrylamide-induced Pgst-4::GFP reporter in worms, primary screen, SKN-1 inhibitor project, whole organism, uHTS, GFP/RFP fluorescence ratio, strain VP596. AID 624304, 2012. inhibition, % at 21.8 µM. hit rate 0.49% among 360,000. C. elegans VP596 Pgst-4::GFP/RFP ratio, 24 h;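 active = interference check ratio from 0.5 to 1.5 plus GFP to RFP signal ratio inhibition reaching or exceeding a fixed threshold, cut at about 30% in these data, passing the limit was not always enough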
# NR1D1 modulator: modulators of Rev-erb alpha DNA binding, primary screen, biochemical, FITC-DNA, fluorescence polarization, uHTS. Nuclear receptor subfamily 1 group D member 1 (Homo sapiens), P20393. Rev-erbα–FITC-DNA binding, 90 min. activity, % at 10 µM. hit rate 0.79% among 370,000. AID 1259318, 2017;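 active = activity above about 14%, limit read from the data; passing the limit was not always enough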;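 note: 0% = DMSO wells with 35 nM protein and 100% = DMSO wells with 750 nM protein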
# PG9 binder: binders of HIV-1 gp120 antibody PG9, primary screen, biochemical, TR-FRET | inhibition, % at 6.7 µM | hit rate 0.43% among 360,000 | TR-FRET gp120-PG9 antibody binding | HIV-1 gp120 / PG9 antibody interaction; in the data active = inhibition above about 8.5%
# NR2E3 ag-2: NR2E3 agonists in two-hybrid cells, primary screen, cell-based, luminescence, CHO-S, Gal4-NCOR/VP16-NR2E3; inhibition of corepressor binding, % at 3.98 µM; Photoreceptor-specific nuclear receptor (Homo sapiens), Q9Y5X4; luciferase; AID 602229, 2012; hit rate 0.35% among 360,000;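 active = inhibition above the mean of all tested compounds plus 3 SD, cut at about 70% in these data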;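 note: 0% = DMSO with NR2E3 transfected cells and 100% = cells lacking NR2E3 construct; higher means lower luciferase signal from less NR2E3 corepressor binding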
# Active calls of the source: *; · = no result given. Hits are enriched below; roughly 1.9% of the tested compounds scored in any of these assays.
SMILES,MT1-MMP act inh,NR2E3 ag-1,SKN-1 inh,NR1D1 modulator,PG9 binder,NR2E3 ag-2
Cc1c(N=C2N=C(NC(=O)NC(C)(C)C)c3ccccc32)c(=O)n(-c2ccccc2)n1C,-8,3,3,0,-4,-3
CCc1nnc(NC(=O)CSc2nnc(COc3cccc(C)c3)o2)s1,-2,1,54*,2,-1,12
N/C(=N\OC(=O)COc1ccc2ccccc2c1)c1ccncc1,1,0,39*,·,·,-43
c1ccc(-c2noc(CSc3nc4ccccc4o3)n2)cc1,-2,0,44*,4,0,-30
CC(=O)N[C@@H](CCC(N)=O)C(=O)O,·,·,·,2,·,·
CCC(C)C(NC(=O)c1ccccc1NC(=O)c1ccc(OC)cc1)C(=O)NCc1ccco1 (stereo not given),-1,4,7,2,2,-30
Cc1cccc(NC(=O)c2ccc3c(c2)C(=O)N(c2ccccc2C)C3=O)n1,-2,2,43*,0,0,-13
Clc1ccc(OCCSc2ncccn2)c(Br)c1,2,2,53*,2,-1,-160
Brc1ccc(CN2CCN(c3ncc(Cc4ccccc4)cn3)CC2)cc1,·,·,·,2,-2,·
C=CCNc1cccc2c1S(=O)(=O)N[C@H](Cc1ccccc1)CO2,·,·,·,-3,0,·
O=C(O)Cn1c2ccccc2c2ccccc21,-2,-5,11,2,-1,20
CC(=O)c1c(C)[nH]c(C(=O)OCC(=O)Nc2cc(Cl)ccc2[N+](=O)[O-])c1C,-15,3,2,-3,1,-11
CC1CCN(S(=O)(=O)c2ccc(C(=O)N3CCOCC3)cc2)CC1,1,-4,39*,-1,-3,-21
COc1ccc(NC(=O)CN(C)C(=O)c2ccc(N3CCCC3)c([N+](=O)[O-])c2)cc1,1,-4,0,10,-3,10
O=C(c1ccc([N+](=O)[O-])cc1)N(c1ccccn1)c1ccccn1,-3,-1,-7,3,-1,-28
Cc1c(OC(=O)CNC(=O)OC(C)(C)C)ccc2c3c(c(=O)oc12)CCC3,-10,1,45*,-1,-1,18
O=C1c2ccc3c4c(ccc(c24)C(=O)N1c1ccc2ccccc2c1)CC3,-2,-1,35*,11,-3,-44
Cc1cccc(C)c1NC(=O)[C@H]1CC(=O)O[C@@H]1c1ccccc1,·,·,·,-6,·,·
CCNC(=O)N1CCN(c2ccc(N3CCN(C(=O)NCC)[C@H](C)C3)c(C)c2)[C@@H](C)C1,·,·,·,8,-3,·
COC(=O)C1=C(C)N(Cc2ccccc2C(F)(F)F)C(=NCc2ccc(OC)cc2)NC1CCc1ccccc1 (stereo not given),·,·,·,-2,0,·
O=C(Nc1ccc(OCC(F)(F)C(F)F)c(C(F)(F)F)c1)c1ccccc1,-8,0,23,1,-2,-13
Cn1c(COc2ccccc2)nnc1SCC(=O)Nc1ccc(OCc2ccccc2)cc1,·,·,·,-4,·,·
Cc1ccc(/C=C2/SC(=Nc3ccc(F)cc3)NC2=O)s1,-35,-3,40*,-6,-1,3
